Source: ChEMBL document CHEMBL1135044, “Studies on the side-chain hydroxylation of ifosfamide and its bromo analogue” (Bioorg Med Chem Lett, 2002)

Legend:
[1] = Therapeutic index represented as LD50/ED50 was determined
Mus musculus [2] = species: Mus musculus; assay: Effective dose that produce antitumor activity against L1210 leukemia in mice; assay type: functional
Procedure, shortened: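 CD2F1 mice were inoculated ip with 10^5 ascitic L1210 cells in PBS and given a single ip dose on day 3 (advanced disease), following NIH/NCI in vivo screening protocols. ILS was calculated as T/C × 100 − 100 from average survival times. ED50, the dose giving 50% ILS, was read graphically from least-squares dose–effect curves.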

Mus musculus [3] = species: Mus musculus; assay: Maximum tolerated dose against L1210 leukemia in mice; assay type: functional
Procedure, shortened: (§1)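 Sub-acute toxicity was tested in healthy, non-tumour-bearing CD2F1 females (12–16 weeks, 25–27 g), given a single ip injection or oral gavage and observed for 45 days. Mortality was pooled from 3–6 experiments, usually 4–7 dose levels, with ≥5 mice per group. Litchfield–Wilcoxon log-dose curves were fitted. LD50 (with 95% confidence limits) and LD5 (taken as MTD) were estimated graphically.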

[4] = Dose required to kill 50% of healthy, non-tumour-bearing mice (LD50); conditions: mouse, in vivo; procedure, shortened: as §1

| Structure (SMILES) | TI [1] | ED50 (Mus musculus [2]) | MTD (Mus musculus [3]) | LD50 [4] |
| --- | --- | --- | --- | --- |
| O=P1(NCCCl)OCCCN1CCCl (stereo not drawn) [IFOSFAMIDE] | 7.1 Ratio | 96.4 mg/kg | 518 mg/kg | 687 mg/kg |
| [2H]C([2H])(CCl)N[P@]1(=O)OCCCN1C([2H])([2H])CBr | 17.7 Ratio | 15 mg/kg | 196 mg/kg | 265 mg/kg |
| O=P1(NCCCl)OCCCN1CCBr (stereo not drawn) | 9.3 Ratio | 34.3 mg/kg | 236 mg/kg | 320 mg/kg |
| [2H]C([2H])(CCl)NP1(=O)OCCCN1C([2H])([2H])CBr (stereo not drawn) |  | 23.6 mg/kg |  |  |
| O=[P@]1(NCCCl)OCCCN1CCBr | 13.6 Ratio | 21.3 mg/kg | 230 mg/kg | 289 mg/kg |
| [2H]C([2H])(CCl)NP1(=O)OCCCN1C([2H])([2H])CCl (stereo not drawn) |  | 67.8 mg/kg |  |  |
